Activity calls are given as the source filed them. No cut-off for these calls is given here.

A word on the inhibition: it is how much of the control response was suppressed. As a reminder, the IC50 is the midpoint of a concentration-inhibition curve. High values mean weaker potency, low ones greater potency.

Assay [1] has as its target T1, Quinolone resistance protein NorA (Staphylococcus aureus) (UniProt P0A0J7).
T1 sequence (whole entry): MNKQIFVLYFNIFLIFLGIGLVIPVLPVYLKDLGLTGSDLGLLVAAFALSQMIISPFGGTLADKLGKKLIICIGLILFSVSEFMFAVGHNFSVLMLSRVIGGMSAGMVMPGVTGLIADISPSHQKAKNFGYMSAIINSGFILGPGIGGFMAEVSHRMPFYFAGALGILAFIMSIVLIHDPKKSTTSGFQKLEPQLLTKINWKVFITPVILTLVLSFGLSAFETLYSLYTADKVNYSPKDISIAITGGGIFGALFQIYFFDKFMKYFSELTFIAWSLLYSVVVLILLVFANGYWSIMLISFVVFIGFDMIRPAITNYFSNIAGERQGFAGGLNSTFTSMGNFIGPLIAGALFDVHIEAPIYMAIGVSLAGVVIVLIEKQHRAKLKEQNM
Nature of the assay: Inhibition of Staphylococcus aureus SA-1199B NorA expressed in Escherichia coli DH10B assessed as inhibition of Hoechst 33342 dye efflux at 10 uM after 150 to 160 secs by spectrofluorometric analysis in presence of 50 uM Mg2+. A digest of the protocol:
(§1)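 Everted membrane vesicles from E. coli DH10B carrying pTrcHis2C-norA, made by French press with 0.1 mM PMSF and 0.1 mg/mL DNase; pTrc99A vesicles serve as control. Vesicles at 80 µg protein/mL in 50 mM potassium HEPES, 8.5 mM NaCl, 2 mM MgCl₂, pH 7.2. Hoechst 33342 added, then Mg²⁺-ATP to energise, inhibitor at 150–160 s.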

Assay [2] concerns the target T1, Quinolone resistance protein NorA (Staphylococcus aureus). Nature of the assay: Inhibition of Staphylococcus aureus SA-1199B NorA expressed in Escherichia coli DH10B assessed as inhibition of Hoechst 33342 dye efflux at 10 uM by spectrofluorometric analysis in presence of 50 uM Mg2+. A digest of the protocol:
as §1

The target is the same in assay [3]. Nature of the assay: Inhibition of norA-mediated ethidium bromide efflux in methicillin-resistant Staphylococcus aureus SA-1199B at 2.5 ug/ml by spectrofluorometric analysis. A digest of the protocol: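 Whole-cell efflux assay, strain grown in Mueller Hinton II broth; compounds dissolved in DMSO, 1% DMSO in MHB II as negative control, reserpine as positive control. Background read from a pellet resuspended in clean MHB II. Fluorescence read in duplicate at ex 530 nm / em 600 nm; the mean is reported as percent reduction of efflux versus control.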

The target is the same in assay [4]. Put plainly: Inhibition of norA-mediated ethidium bromide efflux in methicillin-resistant Staphylococcus aureus SA-1199B at 5 ug/ml by spectrofluorometric analysis. A digest of the protocol:
(§2)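 Ethidium bromide efflux from S. aureus cells in MHB II, compounds dissolved in DMSO. Reserpine 20 µg/mL as positive control and 1% DMSO as negative control; background taken from a resuspended pellet in clean medium. Fluorescence read at ex 530/em 600 nm in duplicate; mean given as percent reduction of efflux versus control.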

The target is the same in assay [5]. Put plainly: Inhibition of norA-mediated ethidium bromide efflux in methicillin-resistant Staphylococcus aureus SA-1199B at 10 ug/ml by spectrofluorometric analysis. A digest of the protocol:
as §2

For assay [6] the target is unchanged. Put plainly: Inhibition of norA-mediated ethidium bromide efflux in methicillin-resistant Staphylococcus aureus SA-1199B at 20 ug/ml by spectrofluorometric analysis. A digest of the protocol:
as §2

For assay [7], the target named is T2, Quinolone resistance protein NorA (Staphylococcus aureus, UniProt P0A0J7).
T2 sequence (P0A0J7 whole entry): T1 sequence (whole entry)
Put plainly: Inhibition of norA-mediated ethidium bromide efflux in methicillin-resistant Staphylococcus aureus SA-1199B by spectrofluorometric analysis. A digest of the protocol:
as §2

The target of assay [8] is T1, Quinolone resistance protein NorA (Staphylococcus aureus). Put plainly: Inhibition of norA in Staphylococcus aureus SA-1199B overexpressing norA assessed as fold reduction in ciprofloxacin MIC at 3.13 ug/mL by checkerboard assay. A digest of the protocol: (§3)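 Checkerboard in MHB with twofold serial dilutions: ciprofloxacin 0.05–12.5 µg/mL against inhibitor 0.2–25 µg/mL. Inoculum 5 × 10⁵ cfu/mL, 20 h at 35 °C, visual MIC read-out. Fold reduction of ciprofloxacin MIC recorded at the inhibitor concentration giving it. FIC index is the sum of both drugs' FICs; ≤0.5 counts as synergy.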

In another assay the test system is Escherichia coli. Put plainly: Inhibition of Hoechst 33342 dye in norA-deficient Escherichia coli DH10B expressing pTrc99A at 2 ug/mL by spectrofluorometer analysis. The format is functional, organism-based. Particulars: K-12 DH10B. A digest of the protocol:
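Everted membrane vesicles were made from overnight E. coli DH10B carrying pTrcHis2C-norA or control pTrc99A. PMSF (0.1 mM final) was added before French press and DNase (0.1 mg/mL final) to the lysate. Vesicles were diluted to 80 µg protein/mL in 50 mM potassium HEPES, 8.5 mM NaCl, 2 mM MgCl2, pH 7.2. Hoechst 33342 was added, then Mg2+-ATP after the signal stabilised (~30 s). Inhibitor was added at 150–160 s. Fluorescence ex 355/em 457 nm over 300 s.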

Assay [9] relates to Staphylococcus aureus. Nature of the assay: Antibacterial activity against Staphylococcus aureus SA-1199B overexpressing norA at 25 ug/ml after 20 hrs by microdilution method. In kind it is functional, organism-based. A digest of the protocol: (§4)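 Broth microdilution in Mueller Hinton broth II with an inoculum of 5 × 10⁵ cfu/mL, incubated 20 h at 35 °C. MIC is the lowest concentration with no visible growth. Controls were bacteria with DMSO at up to about 1%, and ciprofloxacin. Run to CLSI/EUCAST guidelines in duplicate or more.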
In general terms: In broth dilution the organism is exposed to a series of concentrations in liquid medium.

Assay [10] has as its system Staphylococcus aureus. Nature of the assay: Antibacterial activity against Staphylococcus aureus ATCC […] at 25 ug/ml after 20 hrs by microdilution method. In kind it is functional, organism-based. A digest of the protocol: as §4
The target of assay [11] is T1, Quinolone resistance protein NorA (Staphylococcus aureus). Particulars: ATCC 29213.
The target is the same in assay [12]. Put plainly: Inhibition of norA in Staphylococcus aureus SA-1199B overexpressing norA assessed as fold reduction in ciprofloxacin MIC by checkerboard assay. A digest of the protocol:
as §3

For assay [13] the target is unchanged. Put plainly: Inhibition of norA in Staphylococcus aureus ATCC 29213 overexpressing norA assessed as fold reduction in ciprofloxacin MIC at 3.13 ug/mL by checkerboard assay. A digest of the protocol:
as §3

Assay [14] concerns Staphylococcus aureus. Nature of the assay: Antibacterial activity against Staphylococcus aureus SA-1199B overexpressing norA at 0.2 to 25 ug/ml after 20 hrs by microdilution method. In kind it is functional, organism-based. A digest of the protocol: as §4
In assay [15] the test system is Staphylococcus aureus. Nature of the assay: Antibacterial activity against Staphylococcus aureus ATCC 29213 […] at 0.2 to 25 ug/ml after 20 hrs by microdilution method. In kind it is functional, organism-based. A digest of the protocol: as §4
Assay [16] deals with T1, Quinolone resistance protein NorA (Staphylococcus aureus). As to conditions: SA-1199B.
The target is the same in assay [17]. Put plainly: Inhibition of norA in Staphylococcus aureus SA-1199B overexpressing norA assessed as fold reduction in ciprofloxacin MIC by checkerboard assay.

Consider `CC(C)[C@@H]1NC(=O)[C@H](C)OC(=O)[C@@H](C(C)C)NC(=O)[C@@H](C(C)C)OC(=O)[C@H](C(C)C)NC(=O)[C@H](C)OC(=O)[C@@H](C(C)C)NC(=O)[C@@H](C(C)C)OC(=O)[C@H](C(C)C)NC(=O)[C@H](C)OC(=O)[C@@H](C(C)C)NC(=O)[C@@H](C(C)C)OC1=O`, for which the inhibition result in assay [1] and in assay [2] was “Active” each time.
`CN(C)CCOc1ccc(C(=O)/C=C/c2ccc(Oc3ccccc3)cc2)cc1`: the inhibition in assay [3] was determined as 43.4%; in assay [4] it was 68.8%; in [5] it was 97.5%; in [6] it was 99.1%. For the same molecule, inhibition in [7] was half-maximal at 9 µM (IC50). The fractional inhibitory concentration index (FICI) in assay [8] was 0.38. Further, in the assay with Escherichia coli, the inhibition result is “inactive”. Also, the result in the assay with Staphylococcus aureus [9] and in the assay with Staphylococcus aureus [10] was Active. In addition, in assay [11], the FICI is 0.26.
Consider `C=CCOc1ccccc1C(=O)/C=C/c1ccc(OCC(=O)O)cc1`, for which the inhibition result is “Dose-dependent effect” in assay [12]; 14.7% in [3]; 46.2% in assay [4]; 79.9% in assay [5]; 87.1% in [6]; “Dose-dependent effect” in assay [17]. In [7], this molecule yielded an IC50 of 16.9 µM. Also, the fractional inhibitory concentration index (FICI) in assay [13] turned out to be 0.25. Besides, the inhibition entry with Escherichia coli was “inactive”. For the same molecule, the result in the assay on Staphylococcus aureus [14] and in the assay on Staphylococcus aureus [15] was inactive. Moreover, in [16], the FICI is 0.25.

The values above are taken from ChEMBL document CHEMBL2157969, “Chalcone inhibitors of the NorA efflux pump in Staphylococcus aureus whole cells and enriched everted membrane vesicles” (Bioorg Med Chem, 2012).
